Results published in ChEMBL document CHEMBL3808312, “Bioactive Constituents of Glycyrrhiza uralensis (Licorice): Discovery of the Effective Components of a Traditional Herbal Medicine” (J Nat Prod, 2016).

Columns and labels:
Influenza A virus [1] = test: Antiviral activity against Influenza A virus A/WSN/33(H1N1) infected in MDCK cells at 100 uM preincubated with virus for 15 mins followed by cells addition measured at 36 hrs post infection; assay type: functional, A/WSN/1933(H1N1)
In short: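 MDCK canine kidney cells grown in DMEM and infected with influenza A/WSN/33 (H1N1). Compounds screened at 100 μM. Oseltamivir phosphate served as the positive control.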

Influenza A virus [2] = test: Antiviral activity against Influenza A virus A/WSN/33(H1N1) infected in dog MDCK cells preincubated with virus for 15 mins followed by cells addition measured at 36 hrs post infection; assay type: functional, organism-based; conditions: A/WSN/1933(H1N1)

Row | Structure (SMILES) | Activity (Influenza A virus [1]) [%] | IC50 (Influenza A virus [2]) [µM] | inhibition at 100 µM (Influenza A virus [1]; Influenza A virus, A/WSN/1933(H1N1), MDCK) [%]
1 | CC1(C)[C@H]2CC[C@@]3(C)[C@@H](C(=O)C=C4[C@@H]5C[C@]6(C)C[C@@H](COC6=O)[C@@]5(C)CC[C@@]43C)[C@]2(C)CC[C@H]1O[C@@H]1O[C@H](C(=O)O)[C@@H](O)[C@H](O)[C@H]1O[C@@H]1O[C@H](C(=O)O)[C@@H](O)[C@H](O)[C@H]1O | 47 | 39.6 | 
2 | CC1(C)[C@@H](O[C@@H]2O[C@H](C(=O)O)[C@@H](O)[C@H](O)[C@H]2O[C@@H]2O[C@H](C(=O)O)[C@@H](O)[C@H](O)[C@H]2O)CC[C@]2(C)[C@H]3C(=O)C=C4[C@H]5C[C@@](C)(C=O)CC[C@]5(C)CC[C@@]4(C)[C@]3(C)CC[C@@H]12 | 47 | 39.6 | 
3 | CC1(C)[C@@H](O[C@@H]2O[C@H](C(=O)O)[C@@H](O)[C@H](O)[C@H]2O[C@@H]2O[C@H](C(=O)O)[C@@H](O)[C@H](O)[C@H]2O)CC[C@]2(C)[C@H]3C=CC4=C5C[C@@](C)(C(=O)O)CC[C@]5(C)CC[C@@]4(C)[C@]3(C)CC[C@@H]12 | 47 | 39.6 | 
4 | CC(=O)O[C@@H]1C[C@](C)(C(=O)O)C[C@@H]2C3=CC(=O)[C@@H]4[C@@]5(C)CC[C@H](O[C@@H]6O[C@H](C(=O)O)[C@@H](O)[C@H](O)[C@H]6O[C@@H]6O[C@H](C(=O)O)[C@H](O)[C@H](O)[C@H]6O)C(C)(C)[C@@H]5CC[C@@]4(C)[C@]3(C)CC[C@]21C | 47 | 39.6 | 
5 | C[C@]1(C(=O)O)CC[C@]2(C)CC[C@]3(C)C(=CC(=O)[C@@H]4[C@@]5(C)CC[C@H](O[C@@H]6O[C@H](C(=O)O)[C@@H](O)[C@H](O)[C@H]6O[C@@H]6O[C@H](C(=O)O)[C@@H](O)[C@H](O)[C@H]6O)[C@](C)(CO)[C@@H]5CC[C@]43C)[C@H]2C1 | 47 | 39.6 | 
6 | CC1(C)[C@@H](O[C@H]2O[C@H](C(=O)O)[C@@H](O)[C@H](O)[C@H]2O[C@@H]2O[C@H](C(=O)O)[C@@H](O)[C@H](O)[C@H]2O)CC[C@]2(C)[C@H]3C(=O)C=C4[C@@H]5C[C@@](C)(C(=O)O)CC[C@]5(C)CC[C@@]4(C)[C@]3(C)CC[C@@H]12 [GLYCYRRHIZIN] | 47 | 39.6 | 
7 | CC1(C)[C@@H](O[C@@H]2O[C@H](C(=O)O)[C@@H](O)[C@H](O)[C@H]2O[C@@H]2OC[C@H](O)[C@H](O)[C@H]2O)CC[C@]2(C)[C@H]3C(=O)C=C4[C@H]5C[C@@](C)(C(=O)O)CC[C@]5(C)CC[C@@]4(C)[C@]3(C)CC[C@@H]12 | 47 | 39.6 | 
8 | CC(=O)O[C@H]1C[C@@](C)(C(=O)O)C[C@H]2C3=CC(=O)[C@H]4[C@]5(C)CC[C@@H](O[C@@H]6O[C@H](C(=O)O)[C@@H](O)[C@H](O)[C@H]6O[C@H]6O[C@@H](C(=O)O)[C@H](O)[C@@H](O)[C@@H]6O[C@H]6O[C@H](C)[C@@H](O)[C@H](O)[C@@H]6O)C(C)(C)[C@H]5CC[C@]4(C)[C@@]3(C)CC[C@]12C | 47 | 39.6 | 
9 | CC(=O)O[C@@H]1C[C@](C)(C(=O)O)C[C@@H]2C3=CC(=O)[C@@H]4[C@@]5(C)CC[C@H](O[C@H]6O[C@@H](C(=O)O)[C@H](O)[C@@H](O)[C@@H]6O[C@H]6O[C@@H](C(=O)O)[C@H](O)[C@@H](O)[C@@H]6O)C(C)(C)[C@@H]5CC[C@@]4(C)[C@]3(C)CC[C@]21C | 47 | 39.6 | 
10 | CC(C)=CCc1c(O)cc(O)c2c(=O)c(-c3ccc(O)c(O)c3)coc12 [GANCAONIN L] |  |  | > 30
11 | CC(=O)O[C@H]1C[C@@](C)(C(=O)O)C[C@H]2C3=CC(=O)[C@H]4[C@]5(C)CC[C@@H](O[C@@H]6O[C@H](C(=O)O)[C@@H](O)[C@H](O)[C@H]6O[C@H]6OC[C@H](O)[C@@H](O)[C@@H]6O[C@H]6O[C@H](C)[C@@H](O)[C@H](O)[C@@H]6O)C(C)(C)[C@H]5CC[C@]4(C)[C@@]3(C)CC[C@]12C | 47 | 39.6 | 
12 | CC1(C)[C@@H](O[C@@H]2O[C@H](C(=O)O)[C@@H](O)[C@H](O[C@@H]3O[C@H](C(=O)O)[C@@H](O)[C@H](O)[C@H]3O)[C@H]2O)CC[C@]2(C)[C@H]3C(=O)C=C4[C@H]5C[C@@](C)(C(=O)O)CC[C@]5(C)CC[C@@]4(C)[C@]3(C)CC[C@@H]12 | 47 | 39.6 | 
13 | CC(=O)O[C@@H]1C[C@](C)(C=O)C[C@@H]2C3=CC(=O)[C@@H]4[C@@]5(C)CC[C@H](O[C@@H]6O[C@H](C(=O)O)[C@@H](O)[C@H](O)[C@H]6O[C@@H]6O[C@H](C(=O)O)[C@@H](O)[C@H](O)[C@H]6O)C(C)(C)[C@@H]5CC[C@@]4(C)[C@]3(C)CC[C@]21C | 47 | 39.6 | 
14 | C[C@]1(C(=O)O)CC[C@]2(C)CC[C@]3(C)C(=CC[C@@H]4[C@@]5(C)CC[C@H](O[C@@H]6O[C@H](C(=O)O)[C@@H](O)[C@H](O)[C@H]6O[C@@H]6O[C@H](C(=O)O)[C@@H](O)[C@H](O)[C@H]6O)[C@](C)(CO)[C@@H]5CC[C@]43C)[C@H]2C1 | 47 | 39.6 | 
15 | CC1(C)[C@@H](O[C@@H]2O[C@H](C(=O)O)[C@@H](O)[C@H](O)[C@H]2O)CC[C@]2(C)[C@H]3C(=O)C=C4[C@H]5C[C@@](C)(C(=O)O)CC[C@]5(C)CC[C@@]4(C)[C@]3(C)CC[C@@H]12 | 47 | 39.6 | 
16 | C[C@@]1(C(=O)O)CC[C@@]2(C)CC[C@@]3(C)C(=CC(=O)[C@H]4[C@]5(C)CC[C@@H](O[C@H]6O[C@@H](C(=O)O)[C@H](O)[C@@H](O)[C@@H]6O[C@H]6O[C@@H](C(=O)O)[C@@H](O)[C@@H](O)[C@@H]6O)[C@@](C)(CO)[C@H]5CC[C@@]43C)[C@@H]2C1 | 47 | 39.6 | 
17 | CC(=O)O[C@H]1C[C@@](C)(C(=O)O)C[C@H]2C3=CC(=O)[C@H]4[C@]5(C)CC[C@@H](O[C@@H]6O[C@H](C(=O)O)[C@@H](O)[C@H](O)[C@H]6O[C@H]6O[C@@H](CO)[C@H](O)[C@@H](O)[C@@H]6O[C@H]6O[C@H](C)[C@@H](O)[C@H](O)[C@@H]6O)C(C)(C)[C@H]5CC[C@]4(C)[C@@]3(C)CC[C@]12C | 47 | 39.6 | 
18 | CC1(C)[C@@H](O[C@@H]2O[C@H](C(=O)O)[C@@H](O)[C@H](O)[C@H]2O[C@@H]2O[C@H](C(=O)O)[C@@H](O)[C@H](O)[C@H]2O)CC[C@]2(C)[C@H]3C(=O)C=C4[C@H]5C[C@@](C)(CO)C[C@@H](O)[C@]5(C)CC[C@@]4(C)[C@]3(C)CC[C@@H]12 | 47 | 39.6 | 
19 | CC1(C)[C@H]2CC[C@@]3(C)[C@@H](C(=O)C=C4[C@@H]5C[C@]6(C)C[C@@H](COC6=O)[C@@]5(C)CC[C@@]43C)[C@]2(C)CC[C@H]1O[C@H]1O[C@@H](C(=O)O)[C@H](O)[C@@H](O)[C@@H]1O[C@@H]1O[C@H](C(=O)O)[C@H](O)[C@H](O)[C@H]1O | 47 | 39.6 | 
20 | CCOC(=O)C1=C[C@@H](OC(CC)CC)[C@H](NC(C)=O)[C@@H](N)C1 [OSELTAMIVIR PHOSPHATE] |  | 45.6 | 
21 | CC(C)(O)CCc1c(O)cc2occ(-c3ccc(O)c(O)c3)c(=O)c2c1O | >30 |  | 
